# Several values for one entry are separate records, joined by “and”; a condition that tells them apart may be missing. Equal entries are not always repeated.
# Legend:
# Assay type in all cases: in vivo, human
# [1] = tested on: platinum-resistant ovarian cancer (prOVCA); assay: Phase 2 efficacy
# Procedure, shortened: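 Oral test compound 300 mg QD plus anti-PD-1 antibody 200 mg IV Q3W. PD-1/PD-L1 IR cohort: progression on anti-PD-1/PD-L1 (RECIST or irRC). prOVCA cohort: progression ≤6 months after ≥4 platinum cycles. PDA cohort: ≥1 prior systemic line. Investigator assessed best response per RECIST v1.1 and irRC. ORR used confirmed responses with Clopper–Pearson 95% CI; all dosed patients. Screening tissue was profiled for MSI/MMR, TMB and gene expression.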
# [2] = Phase 2 plasma pharmacokinetics of ARRY-382 and metabolites; settings: for RAUC (accumulation ratio), geometric mean (geometric %CV) / Ctrough, geometric mean (geometric %CV) / RCmax (accumulation ratio), geometric mean (geometric %CV): Cycle 2 day 1, 300 mg; for AUC(0-t) / AUC / Cmax / Tmax: human, plasma, oral, 300 mg; for AUC(0-t): AUClast; for AUC(0-t) / AUC / Cmax: geometric mean (geometric %CV); for AUC: AUCtau; for Tmax: median (range)
# Procedure, shortened: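 Blood was collected for plasma test compound and its N-oxide, N-desmethyl and sulfate metabolites. Trough samples were taken ≤120 min before the oral dose on cycle 1 day 15 and day 1 of cycles 3–6. Doses were 200–400 mg QD in Phase 1b and 300 mg QD in Phase 2. Non-compartmental parameters were estimated per patient in the PK set, reported as geometric mean (geometric %CV) and Tmax as median (range).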
# [3] = tested on: CSF-1R; assay: Phase 1b pharmacodynamic biomarkers
# Procedure, shortened: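 Blood was drawn for serum CSF-1 and CTX, plus serum osteoprotegerin and non-classical monocytes in Phase 2. Urine was collected for NTX. Samples were taken pre-dose on cycle 1 days 1, 8 and 15, on day 1 of later cycles and at discontinuation. Mean change on cycle 1 day 15 versus cycle 1 day 1 was summarized descriptively, with outliers excluded.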
# [4] = tested on: patients with PDA, PD-1/PD-L1 IR advanced solid tumors or prOVCA; assay: Phase 2, ARRY-382 300 mg QD plus pembrolizumab 200 mg IV Q3W: adverse events; settings: PD-1/PD-L1 IR
# Procedure, shortened: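 Open-label study at 12 US centres with three cohorts: pancreatic ductal adenocarcinoma after ≥1 prior systemic line; tumours progressing on anti-PD-1/PD-L1; ovarian, peritoneal or fallopian cancer progressing ≤6 months after ≥4 platinum cycles. Oral test compound 300 mg QD plus anti-PD-1 antibody 200 mg IV every 3 weeks. AEs, SAEs and labs graded by CTCAE v4.03 in all dosed patients; descriptive summary.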
# [5] = Cycle 1 day 1, PD-1/PD-L1 IR, n = 18
# [6] = Cycle 2 day 1, PD-1/PD-L1 IR, n = 6
compound,measurement,setting,value
Cc1cccc(Cn2nc(C3CC3)c3c(NC(=O)c4cnc5cc(OCCN6CCN(C)CC6)ccn45)cccc32)n1 [ARRY-382],Median OS,[1],"NR (95% CI, 5.3–NR)"
same,Median PFS,[1],"2.1 (95% CI, 1.2–4.1) months"
same,Median irPFS per irRC,[1],"2.5 (95% CI, 1.2–NR) months"
same,Best overall response: CR,[1]; N = 11,0 (0.0) n (%)
same,Best overall response: NE,[1]; N = 11,2 (18.2) n (%)
same,Best overall response: PD,[1]; N = 11,5 (45.5%) n (%) and 5 (45.5) n (%)
same,Best overall response: PR,[1]; N = 11,0 (0.0) n (%)
same,Best overall response: SD,[1]; N = 11,4 (36.4%) n (%) and 4 (36.4) n (%)
same,Immune-related best overall response: CR,[1]; N = 11,0 (0.0) n (%)
same,Immune-related best overall response: NE,[1]; N = 11,5 (45.5) n (%)
same,Immune-related best overall response: PD,[1]; N = 11,0 (0.0) n (%)
same,Immune-related best overall response: PR,[1]; N = 11,0 (0.0) n (%)
same,Immune-related best overall response: SD,[1]; N = 11,6 (54.5) n (%)
same,"ORR, % (95% CI)","[1]; confirmed, N = 11",0.0 (0.0–28.5) %
same,"ir-ORR, % (95% CI)","[1]; confirmed, N = 11",0.0 (0.0–28.5) %
same,"RAUC (accumulation ratio), geometric mean (geometric %CV)",[2]; Overall,2.49 (35.6)
same,"Ctrough, geometric mean (geometric %CV)","[2]; Overall, n = 15",796 (86.9) ng/mL
same,"RCmax (accumulation ratio), geometric mean (geometric %CV)","[2]; Overall, n = 15",2.06 (41.9)
same,"RAUC (accumulation ratio), geometric mean (geometric %CV)","[2]; PD-1/PD-L1 IR, n = 3",2.67 (36.2)
same,"Ctrough, geometric mean (geometric %CV)","[2]; PD-1/PD-L1 IR, n = 6",878 (70.1) ng/mL
same,"RCmax (accumulation ratio), geometric mean (geometric %CV)","[2]; PD-1/PD-L1 IR, n = 6",2.52 (39.9)
same,"RAUC (accumulation ratio), geometric mean (geometric %CV)","[2]; PDA, n = 3",3.41 (23.6)
same,"Ctrough, geometric mean (geometric %CV)","[2]; PDA, n = 4","1,480 (17.5) ng/mL"
same,"RCmax (accumulation ratio), geometric mean (geometric %CV)","[2]; PDA, n = 4",2.07 (53.6)
same,"RAUC (accumulation ratio), geometric mean (geometric %CV)","[2]; prOVCA, n = 4",1.87 (16.7)
same,"Ctrough, geometric mean (geometric %CV)","[2]; prOVCA, n = 5",438 (86.5) ng/mL
same,"RCmax (accumulation ratio), geometric mean (geometric %CV)","[2]; prOVCA, n = 5",1.62 (24.7)
same,AUC(0-t),"[2]; Cycle 1 day 1, Overall, n = 55",6310 ng·h/mL
same,AUC(0-t),[2]; [5],6320 ng·h/mL
same,AUC(0-t),"[2]; Cycle 1 day 1, PDA, n = 26",6350 ng·h/mL
same,AUC(0-t),"[2]; Cycle 1 day 1, prOVCA, n = 11",6210 ng·h/mL
same,AUC(0-t),"[2]; Cycle 2 day 1, Overall, n = 15",28500 ng·h/mL
same,AUC(0-t),[2]; [6],26600 ng·h/mL
same,AUC(0-t),"[2]; Cycle 2 day 1, PDA, n = 4",47100 ng·h/mL
same,AUC(0-t),"[2]; Cycle 2 day 1, prOVCA, n = 5",20700 ng·h/mL
same,AUC,"[2]; Cycle 2 day 1, Overall, n = 15",30600 ng·h/mL
same,AUC,[2]; [6],32100 ng·h/mL
same,AUC,"[2]; Cycle 2 day 1, PDA, n = 4",47100 ng·h/mL
same,AUC,"[2]; Cycle 2 day 1, prOVCA, n = 5",20700 ng·h/mL
same,Cmax,"[2]; Cycle 1 day 1, Overall, n = 55",1270 ng/mL
same,Cmax,[2]; [5],1240 ng/mL
same,Cmax,"[2]; Cycle 1 day 1, PDA, n = 26",1290 ng/mL
same,Cmax,"[2]; Cycle 1 day 1, prOVCA, n = 11",1260 ng/mL
same,Cmax,"[2]; Cycle 2 day 1, Overall, n = 15",2080 ng/mL
same,Cmax,[2]; [6],2130 ng/mL
same,Cmax,"[2]; Cycle 2 day 1, PDA, n = 4",2820 ng/mL
same,Cmax,"[2]; Cycle 2 day 1, prOVCA, n = 5",1580 ng/mL
same,Tmax,[2]; [5],1.97 h
same,Tmax,"[2]; Cycle 1 day 1, prOVCA, n = 11",2 h
same,Tmax,[2]; [6],2 h
same,Tmax,"[2]; Cycle 2 day 1, PDA, n = 4",3.03 h
same,Change in mean CTX or NTX,[3]; cycle 1 day 15 compared with cycle 1 day 1,no changes
same,Increase in mean serum CSF-1,"[3]; cycle 1 day 15 versus cycle 1 day 1, P < 0.05",4.5 fold
same,ARRY-382-related SAEs,[4],15.8%
same,ARRY-382-related fatigue,[4],47.4%
same,ARRY-382-related grade ≥3 AEs,[4],57.9%
same,ARRY-382-related increased CPK,[4],47.4%
same,ARRY-382-related nausea,[4],42.1%
same,Dose reduction or interruption of ARRY-382 due to AEs,[4],13 (68.4%) n (%)
same,Patients with ≥1 dose reduction or interruption of ARRY-382,[4],15 (78.9%) n (%)
same,Permanent discontinuations due to AEs,[4],1 (5.3%) n (%)
same,ARRY-382-related AEs: ALT increased,[4]; N = 19,2 (10.5) n (%)

# Reference: PMC9359741 (Clinical Cancer Research, 2022)
